# ABCG2 inh: ABCG2 efflux pump inhibitors, primary screen, multiplex with ABCB1, IgMXP3 cells, flow cytometry. AID 1325, 2008. 190,000 tested, 0.1% active. inhibition, % at 6.6 µM. JC-1 efflux. Broad substrate specificity ATP-binding cassette transporter ABCG2 (Homo sapiens), Q9UNQ0;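 active means inhibition above 80%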;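 further: 0% = DMSO and 100% = nicardipine control wells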
#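 material = IgMXP3 (ABCG2) plus far-red-tagged CCRF-Adr (ABCB1) cells | amount = 3 million cells/mL, equal mix of both lines | also added = JC-1 transporter substrate | dosing = one concentration, 6.6 µM final | schedule = 10 min at 25 °C | measured by = flow cytometric JC-1 green MFI at 530 nm | read-out basis = percent efflux inhibition, scaled nicardipine 100% to DMSO 0%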
# ABCB1 block: ABCB1 efflux pump inhibitors, primary screen, cell-based, multiplex, flow cytometry, ABCG2 counter-screen; ATP-dependent translocase ABCB1 (Homo sapiens), P08183; CCRF-Adr cells, JC-1 efflux; inhibition, % at 6.6 µM; 190,000 tested, 0.067% active; in the data active means inhibition above about 40%;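 further: 0% = vehicle and 100% = reference inhibitor; higher value means more JC-1 retained so stronger ABCB1 efflux block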
# Avidin fluor: green autofluorescence of compounds with avidin beads – biophysical, 488/530 nm, flow cytometry, artefact control, profiling panel; compound fluorescence 488/530 nm; hits give high values; fluorescence (KMESF) at 10 µM; 220,000 tested, 0.38% active; in the data active means fluorescence above about 47
# Lmaj promast: Leishmania major promastigote growth inhibition, primary screen; Leishmania major promastigotes, resazurin fluorescence viability; inhibition, % at 10 µM; 200,000 tested, 9% active; AID 1063, 2008;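 further: promastigotes grown with compound for 44 hours at 28 °C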
# GSH fluor: compound fluorescence on glutathione beads, profiling panel, artefact control, biophysical, 488/530 nm, flow cytometry; AID 1776, 2009; GSH beads flow cytometry, compound fluorescence 488/530 nm; hits give high values; fluorescence (KMESF) at 10 µM; 190,000 tested, 0.25% active; in the data active means fluorescence above about 89;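 further: glutathione beads carrying GST-tagged Bcl family fusion proteins plus one bare bead set; values are compound well signal with DMSO vehicle wells as background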
# PKD1 kinase inh: inhibitors of human PKD1 kinase, biochemical, fluorescence polarization; PKD1 kinase fluorescence polarization assay; inhibition, % (no concentration beside the values); 200,000 tested, 0.056% active; AID 797, 2007
# An asterisk follows results filed as active; . = not tested or not shown. Shown is part of a subset that was picked to be rich in hits. Unless noted, no stated cut-off is given here; in the data, active means inhibition above about 50%; inactive means the rest.
SMILES,ABCG2 inh,ABCB1 block,Avidin fluor,Lmaj promast,GSH fluor,PKD1 kinase inh
Cc1noc(C)c1C(=O)N1CCC(C(=O)c2ccc(F)cc2F)CC1,.,.,2,.,.,.
COc1cccc(C(=O)NC(C)c2ccc(Br)cc2)c1 (configuration not stated),12,1,2,61*,6,-2
CC(NC(=O)COC(=O)/C=C/c1ccc(Cl)cc1)c1ccccc1 (configuration not stated),2,1,39,-4,18,2
CS(=O)(=O)Nc1cccc2cccnc12,2,1,13,80*,9,-13
CC(=O)Nc1ccc(N=NN2CCOCC2)cc1,23,-1,8,0,14,0
CC(C)c1cc(NC(=O)c2ccccc2)cc(C(C)C)c1O,8,0,9,5,26,2
O=C(O)CCCC(=O)Nc1ccc(Sc2ccc([N+](=O)[O-])cc2)cc1,1,0,14,-2,14,4
CCCc1n(CC)c2ccccc2[n+]1CC(O)COC1CCCCC1 (configuration not stated),5,1,10,97*,18,-1
O=[N+]([O-])c1cc2c(cc1/C=N/n1c(-c3ccccn3)n[nH]c1=S)OCO2,-9,-2,6,53*,2,4
CC1CN(C(=O)/C=C/c2ccc([N+](=O)[O-])s2)CC(C)O1 (configuration not stated),2,1,23,82*,20,3
Cc1ccc(C(C)(C)C)c(OCCCn2ccnc2)c1,3,0,4,43,11,3
FC(F)Sc1ccc(NC(=S)NC(c2ccccc2)c2ccccc2)cc1,1,0,24,56*,11,-1
CN(C)CCNC(=O)/C(=C/c1ccc(-c2ccc(Cl)cc2)o1)NC(=O)c1ccccc1,6,1,3,100*,11,2
O=C1CCC(C(=O)OCC(=O)c2ccccc2)N1 (configuration not stated),1,1,8,-4,10,-7
COc1ccc(CCN(C)Cc2ccc(OCc3ccccc3)c(OC)c2)cc1OC,4,2,16,64*,57,-5
Nn1c(SCC(=O)NC2CCCCC2)nnc1C1CC1,1,0,11,2,36,-10
O=c1c2c(nc3c(-c4ccc(Cl)cc4)c[nH]n13)CCCC2,4,0,17,100*,25,0
CC(C)CNC(=S)NC1CC2CCCC(C1)N2C1CCCCC1 (configuration not stated),-1,0,22,52*,11,1
CC(Sc1nnc2ccccn12)C(N)=O (configuration not stated),-1,0,24,13,63,-4
Cc1noc(NS(=O)(=O)c2ccc(N/C=C/C(=O)c3cccnc3)cc2)c1C,2,0,6,-7,32,-9
CC(=O)N(CCCc1ccc(C(C)(C)C)cc1)CCCN(C)C,1,1,6,99*,16,-10
C=C(C)C1Cc2c(C)nn(-c3ccccc3)c2C1 (configuration not stated),2,0,17,1,11,-2
COC(=O)c1c(NC(=O)CSc2nnc(-c3ccco3)n2C)sc(C)c1C,10,1,4,1,13,1
CC(C)COc1ccc(C(=O)CCN2CCCCC2)cc1,-1,0,13,96*,22,10
CN(CCCN1CCOCC1)Cc1nc(-c2ccccc2)no1,0,0,11,78*,13,-1
